An excerpt weighted towards active compounds, which were near 2.9% of everything screened.
S100A4 inh HTS: blocks human S100A4 binding to myosin IIA peptide | P26447 | S100A4/TAMRA-MyoIIA peptide fluorescence polarization | inhibition, % at 10.7 µM | actives 0.14% (n = 360,000) | AID 652163;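 active means mean inhibition of at least 70% across replicates, with every replicate also reaching that level; inconclusive means mean inhibition reaches 70% but some replicates fall short; inactive means mean inhibition below 70%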
Target sequence (P26447 whole entry, looked up): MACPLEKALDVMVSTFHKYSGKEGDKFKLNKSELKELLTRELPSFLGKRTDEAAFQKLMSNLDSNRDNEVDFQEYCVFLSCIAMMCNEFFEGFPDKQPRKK
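Material: S100A4 monomer protein / Buffer or medium: 50 mM HEPES pH 7.2, 10 mM CaCl2, 100 mM KCl / Times: 5 min incubation before reading / Benchmarks: neutral control DMSO, positive control TFP / Reagent: labelled myosin peptide probe, 5 nM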
DENV2 CPE: inhibitors of DENV2 cytopathic effect; DENV2-infected cells, cytopathic effect rescue, plate reader; CPE inhibition, % at 9.99 µM; actives 1.7% (n = 350,000); in the data active means CPE inhibition above about 20%, passing the limit was not always enough; inconclusive means no clear call, values can overlap the other calls; tested in BHK-21 cells;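 further: 0% = median of neutral control wells and 100% = median of positive control wells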
SIRT5 block: sirtuin-5 (human) deacylase inhibition; actives 1.1% (n = 330,000); Q9NXA8; Purified SirT5, succinyl-peptide AMC, trypsin-coupled fluorescence; AID 652115; inhibition, % at 15 µM; in the data active means inhibition above about 15%; inconclusive means no clear call, values can overlap the other calls
Target sequence (Q9NXA8 whole entry, looked up): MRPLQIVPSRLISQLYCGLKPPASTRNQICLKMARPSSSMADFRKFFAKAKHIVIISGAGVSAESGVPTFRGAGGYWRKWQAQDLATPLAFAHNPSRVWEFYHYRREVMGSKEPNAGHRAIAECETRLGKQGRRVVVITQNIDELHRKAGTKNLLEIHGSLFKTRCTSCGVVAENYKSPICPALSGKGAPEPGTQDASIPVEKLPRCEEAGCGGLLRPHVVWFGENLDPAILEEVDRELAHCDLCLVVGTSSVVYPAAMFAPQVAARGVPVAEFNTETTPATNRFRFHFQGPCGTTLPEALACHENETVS
C2C12 statin: suppression of simvastatin myotoxicity; C2C12 myotubes + simvastatin, ATP luminescence, 48 h; scaled: DMSO 0, geranylgeraniol control 100; rescue of ATP level, % at 7.49 µM; actives 0.78% (n = 330,000);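 active means mean ATP rescue above about 67%, or every replicate alone reaching that limit, limit read from the data, passing the limit was not always enough; inconclusive means no clear call, values can overlap the other calls; inactive means mean under the limit and some replicate under it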;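 further: myotubes were challenged with 10 µM simvastatin during compound exposure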
PGC1a acetyl inh: lowers PGC1a acetylation signal in U2OS cells; actives 0.17% (n = 350,000); inhibition, % at 15.6 µM; AID 651687; AlphaScreen anti-acetyl-lysine; with virally co-expressed GCN5 acetyltransferase;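 active means every replicate shows inhibition of at least 40%; inconclusive means mean inhibition at least 40% but some replicate below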;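 further: 0% = neutral control wells and 100% = positive control wells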
An asterisk follows results filed as active; ? = inconclusive; nt = no result shown.

SMILES | S100A4 inh HTS | DENV2 CPE | SIRT5 block | C2C12 statin | PGC1a acetyl inh
O=C(Nc1ccccc1)N1CCCCN2[C@H](CO)[C@H](c3ccc(C#Cc4ccccn4)cc3)[C@H]2C1 | 91* | -13 | 1 | nt | -6
CC(C)NC(=O)N(C)C[C@H]1Oc2ncc(-c3ccc(C(=O)N(C)C)cc3)cc2C(=O)N([C@@H](C)CO)C[C@@H]1C | -7 | 0 | -4 | 4 | -17
CN(Cc1ccccc1)C(=O)c1ccc(NC(=O)Cc2ccc(NC(=O)C3CCN(C(=O)C4CCC4)CC3)cc2)cc1 | -1 | 53* | 1 | -6 | 2
O=C(Cc1ccncc1)NCC[C@@H]1CC[C@H](NC(=O)Nc2cccc(F)c2)[C@@H](CO)O1 | 0 | 3 | 2 | 1 | -5
C[C@@H]1CN([C@H](C)CO)C(=O)c2cc(NC(=O)c3ccccc3)ccc2O[C@@H](C)CCCCO[C@@H]1CN(C)S(=O)(=O)c1ccc(F)cc1 | -1 | 98* | 6 | nt | 0
C[C@H](CO)N1C[C@H](C)[C@@H](CN(C)Cc2ccc(-c3ccccc3)cc2)Oc2ccc(NS(=O)(=O)c3cccs3)cc2CC1=O | -25 | -17 | 18* | 9 | -3
COc1ccc(S(=O)(=O)Nc2ccc3c(c2)C(=O)N([C@H](C)CO)C[C@@H](C)[C@@H](CN(C)C(=O)c2ccccc2)OCCCC[C@H](C)O3)cc1 | 0 | -2 | 3 | 3 | nt
CC(NC(=O)CSc1ncccn1)c1ccc2c(c1)OCO2 (stereo unspecified) | -3 | 4 | 9 | -4 | 1
Cc1ccccc1S(=O)(=O)N[C@H]1CC[C@H](CCn2cc(Cc3ccccc3)nn2)O[C@@H]1CO | 4 | 0 | -2 | 2 | 61*
COc1ccc(CN2C(=O)CCC2(C)c2nnnn2Cc2ccccc2)cc1 (stereo unspecified) | 2 | 85* | nt | nt | nt
C[C@H](CO)N1C[C@H](C)[C@@H](CN(C)S(=O)(=O)c2ccc(F)cc2)Oc2cc(C#Cc3ccc(F)cc3)ccc2S1(=O)=O | -14 | -1 | 23* | 24 | 0
Cc1noc(C)c1NC(=O)N(C)C[C@H]1Oc2ncc(C#CC3CCCC3)cc2C(=O)N([C@H](C)CO)C[C@H]1C | -1 | -1 | 5 | 26 | 3
C/C=C/c1cnc2c(c1)C(=O)N([C@@H](C)CO)C[C@H](C)[C@@H](CN(C)C(=O)Nc1ccc(F)cc1)O2 | 2 | -5 | 16* | 2 | -11
COc1c(Cl)cc(Cl)cc1C(=O)n1nc(C)cc1C | nt | nt | nt | 98* | -6
O=S(=O)(c1ccccc1F)N1CC[C@@H]2[C@@H](CO)Nc3ccc(-c4cccc(F)c4)cc3[C@@H]21 | 4 | -19 | 6 | -15 | -9
O=C(NCCS(=O)(=O)N1CCN(c2ccccc2)CC1)C1CC1 | 9 | 104* | -9 | -1 | 9
COc1ccc(CN(C)C[C@H]2Oc3ccc(NC(=O)NC(C)C)cc3C(=O)N([C@@H](C)CO)C[C@H]2C)cc1 | -4 | 3 | -3 | -10 | -7
CCC(Sc1nc(C)cc(C)n1)C(=O)NC1=NN=C(c2ccc(C)cc2)CS1 (stereo unspecified) | -3 | -7 | -3 | 83* | -1
CCCN1C[C@H](C)[C@@H](OC)CN(C)C(=O)c2cc(NC(=O)c3ccc(F)cc3)ccc2OC[C@H]1C | 3 | 47* | 8 | 13 | -1
COc1cccc(-c2ccc3c(c2)[C@@H]2[C@@H](CCN2C(=O)c2ccc(F)cc2)[C@H](CO)N3C)c1 | 0 | 24* | nt | 51 | -13
CC(C)c1ccccc1OCC(=O)Nc1ccc2[nH]ncc2c1 | -1 | -3 | 18* | -2 | 1
Cc1cc(C)n2c(SCc3ccc(Br)cc3)nnc2n1 | 3 | -5 | 2 | nt | 5
C[C@@H]1CN([C@H](C)CO)C(=O)c2cc(NC(=O)c3ccncc3)ccc2O[C@@H](C)CCCCO[C@H]1CN(C)S(=O)(=O)c1ccccc1 | -8 | -4 | 7 | nt | -4
O=C(C[C@@H]1C[C@@H]2c3cc(NC(=O)Cc4ccncc4)ccc3O[C@@H]2[C@H](CO)O1)NCc1ccccn1 | 9 | 2 | -2 | -5 | 11
CCc1c(C)sc(NC(=O)c2ccco2)c1C(=O)N1CCCCC1 | nt | nt | nt | 116* | 8
SMILES | S100A4 inh HTS | DENV2 CPE | SIRT5 block | C2C12 statin | PGC1a acetyl inh
COc1ccccc1-c1csc(C(C)(O)c2ccccc2)n1 (stereo unspecified) | -8 | -10 | 16* | 23 | nt
O=C(NC1CCCC1)[C@H]1[C@H](CO)[C@H]2Cn3c(ccc(C4=CCCC4)c3=O)[C@@H]1N2CC1CC1 | -20 | 9 | -8 | 6 | nt
C[C@H](CO)N1C[C@H](C)[C@H](CN(C)C(=O)Nc2cccc3ccccc23)Oc2ccc(NS(=O)(=O)c3ccc(F)cc3)cc2CC1=O | 25 | -7 | -1 | 25 | -1
CCOc1ccc(CCN2C(=O)C(=O)N([C@@H](Cc3ccccc3)CN3CCC[C@H]3CN3C(=O)C(=O)NC[C@@H]3Cc3ccc(O)cc3)C[C@@H]2CC(C)C)cc1 | 46 | ? | -2 | nt | nt
COc1cccc(S(=O)(=O)N(C)C[C@H]2Oc3ncc(C#CCN(C)C)cc3C(=O)N([C@@H](C)CO)C[C@@H]2C)c1 | 2 | 1 | 5 | -17 | 8
C[C@@H]1CN([C@@H](C)CO)C(=O)c2cccc(NC(=O)c3ccc(-c4nccs4)cc3)c2O[C@@H]1CN(C)Cc1ccc(Oc2ccccc2)cc1 | -1 | 8 | 12 | -26 | -3
COCC(=O)Nc1ccc2c(c1)C(=O)N(C)C[C@H](OC)[C@@H](C)CN(C(=O)c1ccncc1)[C@H](C)CO2 | 8 | 12 | -2 | -1 | 4
COC(=O)C1CCN(Cc2ccc(OCCCN3CCN(c4ccc([N+](=O)[O-])cc4)CC3)cc2)CC1 | -5 | 4 | 16* | nt | -1
CS(=O)(=O)Nc1ccc2c(c1)[C@@H]1C[C@H](CC(=O)NCC3CC3)O[C@@H](CO)[C@@H]1O2 | -56 | 1 | 6 | 3 | 3
Cc1noc(C)c1S(=O)(=O)Nc1ccc2c(c1)C(=O)N([C@H](C)CO)C[C@H](C)[C@H](CN(C)Cc1ccccc1)O2 | -10 | 21* | 7 | -2 | nt
COc1cc(C(=S)N2CCOCC2)ccc1OC(=O)c1ccccc1 | 0 | 3 | -1 | 7 | nt
COCCNC(=O)CSc1nc2ccccc2c2nc(C)nn12 | nt | nt | nt | 124* | 8
COc1ccccc1CC(=O)NNS(=O)(=O)c1ccc([N+](=O)[O-])cc1 | 1 | -9 | 25* | -10 | 11
C/C(=N\OCC(=O)Nc1ccccc1C(C)(C)C)c1ccc2c(c1)OCCO2 | -4 | -1 | -1 | 10 | nt
CCCNC(=O)[C@H]1[C@H](CO)[C@H]2Cn3c(cccc3=O)[C@H]2N1CC1CCCC1 | 0 | -1 | -1 | nt | -1
COc1ccc(COCC23N=C4SCCCN4[C@H](c4ccccc4O2)[C@H]3CO[Si](C)(C)C(C)(C)C)cc1 | 1 | 20 | 3 | nt | 2
C=CCN1C(=O)N/C(=C/c2ccccc2OCC(=O)Nc2ccc(F)cc2)C1=O | -3 | 22* | -3 | nt | nt
COc1cccc(OCc2cc(C(=O)N(C)CCC3CCCCO3)no2)c1 (stereo unspecified) | -5 | 39* | -3 | 4 | nt
COc1ccc(S(=O)(=O)N[C@@H]2CC[C@@H](CC(=O)N3CCc4ccccc4C3)O[C@H]2CO)cc1 | -4 | 2 | 3 | -4 | 3
CCCCCNCc1ccc(OCc2ccc(Cl)nc2)c(OC)c1 | -5 | 31* | nt | nt | nt
Cc1cc(Nc2ccccc2)cc(=O)n1C | -6 | -3 | -5 | nt | 59*
COc1ccc(S(=O)(=O)Nc2ccc3c(c2)C(=O)N([C@@H](C)CO)C[C@H](C)[C@@H](CN(C)S(=O)(=O)c2ccccc2)OCCCC[C@H](C)O3)cc1 | 4 | -8 | 14 | nt | -19

Assay outcomes as filed in PubChem BioAssay.
